# Screens as filed in PubChem.
# This is a sample that favours compounds with a hit; in the whole collection about 2.9% have one here.
# SIRT5 block: SIRT5 desuccinylase inhibitors, primary screen, biochemical, fluorescence imaging, single point, set 5; NAD-dependent protein deacylase sirtuin-5, mitochondrial (Homo sapiens), Q9NXA8; Purified SirT5, succinyl-peptide AMC, trypsin-coupled fluorescence; inhibition, % at 15 µM; hit rate 1.1% among 330,000; AID 652115, 2013; in the data active = inhibition above about 15%
# Target sequence (Q9NXA8 whole entry, looked up): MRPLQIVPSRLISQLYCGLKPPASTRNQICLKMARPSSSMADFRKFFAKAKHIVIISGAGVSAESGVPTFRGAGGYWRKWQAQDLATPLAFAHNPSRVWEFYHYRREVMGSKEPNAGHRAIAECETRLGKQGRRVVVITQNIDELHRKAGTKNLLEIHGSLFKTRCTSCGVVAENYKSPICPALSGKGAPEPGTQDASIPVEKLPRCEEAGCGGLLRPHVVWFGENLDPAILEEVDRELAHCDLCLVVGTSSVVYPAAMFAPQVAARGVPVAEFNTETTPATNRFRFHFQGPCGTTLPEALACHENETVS
# DENV2 CPE rescue: inhibitors of DENV2 cytopathic effect, primary screen, cell-based, plate reader, single concentration. DENV2-infected cells, cytopathic effect rescue. CPE inhibition, % at 9.99 µM. hit rate 1.7% among 350,000; in the data active = CPE inhibition above about 20%, passing the limit was not always enough; tested in BHK-21 cells;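 also: 0% = median of neutral control wells and 100% = median of positive control wells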
# S100A4 inh HTS: inhibitors of S100A4-myosin IIA peptide binding, primary screen, biochemical, fluorescence polarization, TAMRA-MyoIIA peptide | Protein S100-A4 (Homo sapiens), P26447 | inhibition, % at 10.7 µM | hit rate 0.14% among 360,000;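 active = mean inhibition of at least 70% across replicates, with every replicate also reaching that level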
# Target sequence (P26447 whole entry, looked up): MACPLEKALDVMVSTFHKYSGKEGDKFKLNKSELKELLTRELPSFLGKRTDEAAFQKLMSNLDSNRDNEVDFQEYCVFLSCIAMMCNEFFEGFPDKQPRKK
#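 assay system = human S100A4 monomer with TAMRA-labelled myosin IIA peptide | also added = labelled myosin peptide probe, 5 nM | incubation = 5 min between mix addition and reading | control set = DMSO and TFP controls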
# PGC1a acetyl inh: inhibitors of PGC1a acetylation signal, primary screen, cell-based, U2OS, AlphaScreen, inhibitor mode; AlphaScreen anti-acetyl-lysine; with virally co-expressed GCN5 acetyltransferase; inhibition, % at 15.6 µM; AID 651687, 2012; hit rate 0.17% among 350,000;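 active = every replicate shows inhibition of at least 40%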;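 also: 0% = neutral control wells and 100% = positive control wells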
# C2C12 statin: suppressors of statin myotoxicity in C2C12 myotubes, primary screen, cell-based, single point, plate reader. C2C12 myotubes + simvastatin, ATP luminescence, 48 h; scaled: DMSO 0, geranylgeraniol control 100. rescue of ATP level, % at 7.49 µM. hit rate 0.78% among 330,000. AID 602340, 2012;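 active = mean ATP rescue above about 67%, or every replicate alone reaching that limit, limit read from the data, passing the limit was not always enough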;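 also: myotubes were challenged with 10 µM simvastatin during compound exposure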
# * hit, by the source's call; . = no result given.
SMILES,SIRT5 block,DENV2 CPE rescue,S100A4 inh HTS,PGC1a acetyl inh,C2C12 statin
O=S(=O)(c1cc(Cl)cc(Cl)c1)N1Cc2cc(N3CCOCC3)ccc2-n2nncc2C1,0,108*,-3,3,-3
COC(=O)[C@@H]1[C@@H](CO)[C@@H]2Cn3c(ccc(C4=CCCC4)c3=O)[C@H]1N2Cc1ccccn1,-4,118*,-7,.,-1
COC(=O)[C@@H]1[C@@H](CO)[C@@H]2Cn3c(ccc(C4=CCCCC4)c3=O)[C@H]1N2Cc1ccccc1OC,-12,24*,-5,.,.
CN1C2CCC1CC(OC(=O)c1ccc([N+](=O)[O-])cc1)C2 (stereo not given),.,66*,-1,.,.
CC(C)CC#Cc1ccc([C@H]2[C@H](CO)N3CCCCN(C(=O)Cc4ccccn4)C[C@@H]23)cc1,.,.,.,1,-17
COC(=O)[C@H]1[C@H](CO)[C@H]2Cn3c(ccc(-c4ccccc4F)c3=O)[C@@H]1N2C(=O)C1CC1,-8,-4,-5,-5,-3
OC1C2CN3CN(C2)CC1(c1ccccc1)C3 (stereo not given),-12,6,1,-13,-7
CN1C2CCC1CC(OC(=O)c1cccc(O)c1)C2 (stereo not given),-2,29*,-1,-1,13
O=C1NC(=O)N(Cc2ccc(F)cc2)C(=O)/C1=C\c1ccc(N2CCCC2)cc1,0,18,0,.,.
COc1cc2c(c(OC)c1OC)-c1ccc(O)c(=O)cc1[C@@H](N)CC2,0,86*,5,-5,-146
CCCN1[C@@H]2Cn3c(ccc(-c4cccc(C(=O)N(C)C)c4)c3=O)[C@H]1[C@@H](C(=O)OC)[C@@H]2CO,0,2,4,.,19
OC(COCc1ccc(Cl)cc1)CN1CC=C(c2ccccc2)CC1 (stereo not given),-3,1,-5,-5,-129
COC(=O)C1=C(c2ccc(-c3ccccc3)c(F)c2)C[C@@H]2CC[C@H]1N2C(=O)NCCCOC(C)C,2,25*,6,-22,24
O=S(=O)(c1cc(Cl)cc(Cl)c1)N1Cc2cc(-c3ccccc3)ccc2-n2nncc2C1,-4,14,2,-2,8
COC(=O)C1=C(c2cccc(OCc3ccccc3)c2)C[C@@H]2CC[C@H]1N2C(=O)NCCCOC(C)C,27*,-12,1,-1,0
CC12CN3CN(C1)CC(c1ccccc1)(C3)C2=O,.,.,.,0,102*
CCOC(=O)C1=C(NC(=S)NC(=O)c2ccccc2)c2ccccc2CC12CCCC2,35*,-12,2,5,.
COC(=O)C1=C(c2cccc(OCc3ccccc3)c2)C[C@@H]2CC[C@H]1N2C(=O)NCCOc1ccc(OC)cc1,.,18,-1,.,-11
OC(CN1CC=C(c2ccccc2)CC1)c1ccccc1 (stereo not given),.,5,-1,2,84*
COc1ccc(-n2c(/C=C/c3ccc4c(c3)OCO4)nc3ccccc3c2=O)cc1,32*,8,0,.,.
O=C1NC(=O)N(Cc2ccc(F)cc2)C(=O)/C1=C\c1ccc([N+](=O)[O-])s1,28*,-1,-45,6,.
COC(=O)C1=C(c2ccc(-c3ccccc3)c(F)c2)C[C@@H]2CC[C@H]1N2C(=O)NCCc1ccccc1,-5,30*,-5,-4,-13
COc1ccc(CN2C(=O)NC(=O)/C(=C/c3ccc([N+](=O)[O-])s3)C2=O)cc1,41*,7,-23,6,.
CCN1C(=O)C(=C/C=C/c2ccco2)C(=O)N(CC)C1=S,21*,6,-14,.,.
COC(=O)[C@H]1[C@H](CO)[C@H]2Cn3c(ccc(C4=CCCCC4)c3=O)[C@@H]1N2Cc1cccnc1,-17,-12,5,5,6
SMILES,SIRT5 block,DENV2 CPE rescue,S100A4 inh HTS,PGC1a acetyl inh,C2C12 statin
CN(c1ccccc1)P(=O)(N1CC1)N1CC1,16*,-7,-3,.,.
CCCN1[C@@H]2Cn3c(ccc(-c4cccc(OC)c4)c3=O)[C@H]1[C@@H](C(=O)OC)[C@@H]2CO,-8,9,18,9,.
COc1cccc(-c2ccc([C@@H]3[C@H]4CN(C(=O)Cc5ccncc5)CCCCN4[C@H]3CO)cc2)c1,3,-12,-3,-27,.
O=C1C(=Cc2ccccc2)N2CCC1CC2,1,29*,0,-1,3
COC(=O)C1=C(c2ccc(-c3ccccc3)c(F)c2)C[C@@H]2CC[C@H]1N2C(=O)NCCNC(C)=O,.,-6,-1,-8,2
NS(=O)(=O)c1nc[nH]c1[N+](=O)[O-],2,29*,-2,13,-4
CC1CCCN(c2ccc(C(=O)N3CCC4(CC3)OCCO4)cc2[N+](=O)[O-])C1 (stereo not given),3,0,5,-9,0
O=C(N/N=C/c1c(O)n(CCc2ccccc2)c(=O)[nH]c1=O)c1ccccc1O,38*,-1,5,1,.
CC1OC(OC2CC(O)C3(CO)C4C(O)CC5(C)C(C6=CC(=O)OC6)CCC5(O)C4CCC3(O)C2)C(O)C(O)C1O (stereo not given),1,18,8,81*,20
COC(=O)[C@@H]1[C@@H](CO)[C@@H]2Cn3c(ccc(-c4ccccc4)c3=O)[C@H]1N2S(=O)(=O)c1ccccc1C,-14,0,9,.,17
COC(=O)[C@@H]1[C@@H](CO)[C@@H]2Cn3c(ccc(/C=C/c4ccccc4)c3=O)[C@H]1N2CC1CCCC1,-33,11,4,0,11
Cc1nc2ccc(Cl)cn2c1P(=S)(N1CCOCC1)N1CCOCC1,.,.,.,-3,93*
CCOC(=O)C1CCCN(c2ccc([N+](=O)[O-])c3nonc23)C1 (stereo not given),-1,-5,170*,.,.
CCN1[C@@H]2c3ccc(-c4cccc(OC)c4)c(=O)n3C[C@H]1[C@H](CO)[C@H]2C(=O)OC,-5,-8,-3,.,-18
C[C@@H]1CN([C@H](C)CO)C(=O)c2c(c3ccccc3n2C)-c2ccccc2CO[C@H]1CN(C)C(=O)Oc1ccccc1,2,1,7,-19,.
CCOC(=O)[C@]1(C#N)[C@@H]2C=CC(C(N)=O)=CN2[C@@H](C(N)=O)[C@@H]1c1ccc(F)cc1,8,0,-6,88*,-8
O=P(Oc1ccccc1)(N1CCOCC1)N1CCOCC1,6,-7,1,13,5
COC(=O)[C@H]1[C@H](CO)[C@H]2Cn3c(cccc3=O)[C@@H]1N2C(=O)C1CCC1,8,0,-2,.,22
Cn1ccnc1P(=S)(c1nccn1C)N1CCOCC1,.,.,.,-20,-8
CCCNC(=O)[C@H]1[C@H](CO)[C@H]2Cn3c(cccc3=O)[C@H]2N1C,-1,-4,3,.,7
